The results in this text go back to ChEMBL document CHEMBL4811231, “Discovery and structural optimization of 3-O-β-chacotriosyl oleanane-type triterpenoids as potent entry inhibitors of SARS-CoV-2 virus infections” (Eur J Med Chem, 2021).

The term CC50 denotes the concentration that lowers cell viability or growth by half. The Kd is the free concentration of one partner at which half of the binding sites on the other are occupied at equilibrium, for simple one-to-one binding. What is called IC50 is the point on the concentration scale where inhibition reaches its midpoint.

A short description of data set [1]: Selectivity index, ratio of CC50 for cytotoxicity against human 293T/ACE2 cells to IC50 for SARS-CoV-2 spike glycoprotein S inhibition. In kind it is toxicity, cell-based. Particulars: read-out: Selectivity Index; call rule not given here.
Data set [2] is described as follows: Cytotoxicity against human 293T/ACE2 cells measured after 48 hrs by MTT assay. Particulars: 293t/ace2, 48 h. In kind it is cell-based. In short, it runs like this: (§1)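 MTT assay on monolayers of 293T-ACE2 or Vero-E6 cells. Cells were rinsed with PBS and exposed to compound for 48 h, then given 0.5 mg/mL MTT for 4 h at 37 °C. Formazan was dissolved in DMSO and absorbance read at 570 nm.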
On the technique in general: Formazan colour is commonly taken as a measure of viable cells.

For data set [3], the system named is Vero E6. Kind of data set: Inhibition of SARS-CoV-2 spike glycoprotein S2 in human HEK293T cells transfected with pAAV-IRES-GFP-SARS-CoV-2 S assessed as inhibition of membrane fusion to african green monkey Vero E6 cells […] pretreated at 2.5 to 20 uM for 30 mins measured after 24 hrs by cell-cell fusion based fluorescence microscopy. Particulars: Severe acute respiratory syndrome-related coronavirus, dose 2.5-20 µM. In a few lines: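 Effector HEK-293T cells were transfected with pAAV-IRES-GFP-SARS-CoV-2 S, or with empty pAAV-IRES-GFP as vehicle. They were pretreated with compound for 30 min and overlaid on Vero-E6 target cells seeded 6 h earlier (20,000/well). After 24 h, three random fields were imaged by fluorescence microscopy.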

The nature of data set [4]: Inhibition of SARS-CoV-2 spike glycoprotein S1 binding to human ACE2 receptor in co-transfected human HEK293T cells at 40 uM measured by Co-immunoprecipitation based Western blot assay. In kind it is cell-based, Severe acute respiratory syndrome-related coronavirus. In short, it runs like this: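 293T cells were co-transfected with ACE2-Flag and SARS-S plasmids, and total protein was extracted after 48 h. Lysates were immunoprecipitated overnight with protein A Sepharose and anti-Flag antibody (mouse IgG as control). Proteins were run on 10% PAGE and blotted with anti-Flag and anti-SARS-CoV-S antibodies plus an HRP secondary.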
(In general: A western blot detects proteins with antibodies after separation by electrophoresis.)

Data set [5] in a line: Antiviral activity against SARS-CoV-2 Wuhan-HU-1 preincubated for 1 hr with African green monkey VeroE6 cells assessed as inhibition of viral infection by measuring total RNA after 24 hrs by qPCR analysis. In kind it is functional, cell-based, Vero E6. Particulars: Severe acute respiratory syndrome-related coronavirus, Wuhan-HU-1, Vero C1008.
The test system of data set [6] is Vero C1008. Kind of data set: Cytotoxicity against African Green monkey Vero E6 cells measured after 48 hrs by MTT assay. In kind it is cell-based. To be noted: chlorocebus sabaeus, vero c1008, 48 h. In short, it runs like this: as §1
Data set [7] is described as follows: Binding affinity to SARS-CoV-2 spike glycoprotein S1 measured by Surface plasmon resonance. Further details: species or system Severe acute respiratory syndrome-related coronavirus. In a few lines: (§2)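 Compound was immobilised on the chip by photo-crosslinking. Recombinant SARS-CoV-2 S-trimer, S1 or S2 protein was injected at a series of concentrations in PBST (0.1% Tween 20, pH 7.4) at 4 °C. Binding lasted 600 s and dissociation 360 s, at 0.5 µL/s. The chip was regenerated with glycine-HCl pH 2.0.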
Background: Surface plasmon resonance follows binding to a sensor surface in real time, without labels.

Data set [8] in a line: Binding affinity to SARS-CoV-2 spike glycoprotein S2 measured by Surface plasmon resonance. Further details: species or system Severe acute respiratory syndrome-related coronavirus. In a few lines:
as §2

Data set [9] relates to Vero E6. Kind of data set: Antiviral activity against SARS-CoV-2 Wuhan-HU-1 infection on African green monkey Vero E6 cells assessed by viral nucleoprotein expression at 0.55 to 15 uM measured after 48 hrs by DAPI staining based indirect immunoflourescence microscopy relative to control. In kind it is functional, cell-based. Particulars: Severe acute respiratory syndrome-related coronavirus, dose 0.55-15 µM.

Structures are written as SMILES.

Take `C[C@@H]1O[C@@H](O[C@H]2[C@H](O[C@H]3CC[C@]4(C)[C@H]5CC=C6[C@@H]7CC(C)(C)CC[C@]7(C(=O)NCc7ccccc7Br)CC[C@@]6(C)[C@]5(C)CC[C@H]4C3(C)C)O[C@H](CO)[C@@H](O[C@@H]3O[C@@H](C)[C@H](O)[C@@H](O)[C@H]3O)[C@@H]2O)[C@H](O)[C@H](O)[C@H]1O`: in [1], the selectivity ratio was > 8.51. In data set [2], the CC50 is > 100 µM.

In the case of `C[C@@H]1O[C@@H](O[C@H]2[C@H](O[C@H]3CC[C@]4(C)[C@H]5CC=C6[C@@H]7CC(C)(C)CC[C@]7(C(=O)Nc7ccccc7)CC[C@@]6(C)[C@]5(C)CC[C@H]4C3(C)C)O[C@H](CO)[C@@H](O[C@@H]3O[C@@H](C)[C@H](O)[C@@H](O)[C@H]3O)[C@@H]2O)[C@H](O)[C@H](O)[C@H]1O`, in [1], the selectivity ratio was 1.85. Moreover, the midpoint of cytotoxicity in data set [2], the CC50, lay at 33.5 µM.

With `C[C@@H]1O[C@@H](O[C@H]2[C@H](O[C@H]3CC[C@]4(C)[C@H]5CC=C6[C@@H]7CC(C)(C)CC[C@]7(C(=O)OCc7ccccc7)CC[C@@]6(C)[C@]5(C)CC[C@H]4C3(C)C)O[C@H](CO)[C@@H](O[C@@H]3O[C@@H](C)[C@H](O)[C@@H](O)[C@H]3O)[C@@H]2O)[C@H](O)[C@H](O)[C@H]1O`, in [1], the selectivity ratio was found to be 1.29. Further, in data set [2], the CC50 is 21.6 µM.

With `COc1ccccc1NC(=O)[C@]12CCC(C)(C)C[C@H]1C1=CC[C@@H]3[C@@]4(C)CC[C@H](O[C@@H]5O[C@H](CO)[C@@H](O[C@@H]6O[C@@H](C)[C@H](O)[C@@H](O)[C@H]6O)[C@H](O)[C@H]5O[C@@H]5O[C@@H](C)[C@H](O)[C@@H](O)[C@H]5O)C(C)(C)[C@@H]4CC[C@@]3(C)[C@]1(C)CC2`, the selectivity ratio in [1] turned out to be 5.64. It took 31.2 µM to reach half-maximal cytotoxicity in [2] (CC50).

`C[C@@H]1O[C@@H](O[C@H]2[C@H](O[C@H]3CC[C@]4(C)[C@H]5CC=C6[C@@H]7CC(C)(C)CC[C@]7(C(=O)NCCc7ccccc7)CC[C@@]6(C)[C@]5(C)CC[C@H]4C3(C)C)O[C@H](CO)[C@@H](O[C@@H]3O[C@@H](C)[C@H](O)[C@@H](O)[C@H]3O)[C@@H]2O)[C@H](O)[C@H](O)[C@H]1O`: in data set [1], the selectivity ratio was > 13.6. For the same compound, in [2], the CC50 was > 100 µM.

As to `C[C@@H]1O[C@@H](O[C@H]2[C@H](O[C@H]3CC[C@]4(C)[C@H]5CC=C6[C@@H]7CC(C)(C)CC[C@]7(C(=O)NCc7ccccc7)CC[C@@]6(C)[C@]5(C)CC[C@H]4C3(C)C)O[C@H](CO)[C@@H](O[C@@H]3O[C@@H](C)[C@H](O)[C@@H](O)[C@H]3O)[C@@H]2O)[C@H](O)[C@H](O)[C@H]1O`, the selectivity ratio in data set [1] was > 22.9. In addition, in data set [2], the CC50 was > 100 µM. Further, the inhibition result in data set [3] and in data set [9] was “Dose-Dependent Effect” throughout. The values for the Kd result in data set [4], in data set [7] and in [8] were “Active”, 3690 µM and 2.16 µM, respectively. In data set [5], the IC50 is 0.97 µM. The Activity entry in data set [6] is listed as “Non-Toxic”.

As for `C[C@@H]1O[C@@H](O[C@H]2[C@H](O[C@H]3CC[C@]4(C)[C@H]5CC=C6[C@@H]7CC(C)(C)CC[C@]7(C(=O)NCc7ccccc7F)CC[C@@]6(C)[C@]5(C)CC[C@H]4C3(C)C)O[C@H](CO)[C@@H](O[C@@H]3O[C@@H](C)[C@H](O)[C@@H](O)[C@H]3O)[C@@H]2O)[C@H](O)[C@H](O)[C@H]1O`, the selectivity ratio in data set [1] was > 17.6. In data set [2], the CC50 was > 100 µM.

As to `C[C@@H]1O[C@@H](O[C@H]2[C@H](O[C@H]3CC[C@]4(C)[C@H]5CC=C6[C@@H]7CC(C)(C)CC[C@]7(C(=O)Nc7ccccc7Cl)CC[C@@]6(C)[C@]5(C)CC[C@H]4C3(C)C)O[C@H](CO)[C@@H](O[C@@H]3O[C@@H](C)[C@H](O)[C@@H](O)[C@H]3O)[C@@H]2O)[C@H](O)[C@H](O)[C@H]1O`, the selectivity ratio in [1] is 5.06. Moreover, in data set [2], the CC50 turned out to be 31.7 µM.

For `O=C(/C=C/c1ccc(O)c2oc(-c3ccc(O)c(O)c3)cc12)O[C@H](Cc1ccc(O)c(O)c1)C(=O)O`, in data set [1], the selectivity ratio was > 26. Moreover, the CC50 in [2] is > 100 µM.

In the case of `C[C@@H]1O[C@@H](O[C@H]2[C@H](O[C@H]3CC[C@]4(C)[C@H]5CC=C6[C@@H]7CC(C)(C)CC[C@]7(C(=O)NCc7ccccc7Cl)CC[C@@]6(C)[C@]5(C)CC[C@H]4C3(C)C)O[C@H](CO)[C@@H](O[C@@H]3O[C@@H](C)[C@H](O)[C@@H](O)[C@H]3O)[C@@H]2O)[C@H](O)[C@H](O)[C@H]1O`, in [1], the selectivity ratio was > 15.8. Also, the CC50 in [2] was > 100 µM.

Take `COc1cccc(NC(=O)[C@]23CCC(C)(C)C[C@H]2C2=CC[C@@H]4[C@@]5(C)CC[C@H](O[C@@H]6O[C@H](CO)[C@@H](O[C@@H]7O[C@@H](C)[C@H](O)[C@@H](O)[C@H]7O)[C@H](O)[C@H]6O[C@@H]6O[C@@H](C)[C@H](O)[C@@H](O)[C@H]6O)C(C)(C)[C@@H]5CC[C@@]4(C)[C@]2(C)CC3)c1`: in data set [1], the selectivity ratio was > 12. Moreover, the CC50 in data set [2] is > 100 µM.

Take `COc1ccccc1CNC(=O)[C@]12CCC(C)(C)C[C@H]1C1=CC[C@@H]3[C@@]4(C)CC[C@H](O[C@@H]5O[C@H](CO)[C@@H](O[C@@H]6O[C@@H](C)[C@H](O)[C@@H](O)[C@H]6O)[C@H](O)[C@H]5O[C@@H]5O[C@@H](C)[C@H](O)[C@@H](O)[C@H]5O)C(C)(C)[C@@H]4CC[C@@]3(C)[C@]1(C)CC2`: in [1], the selectivity ratio was found to be 2. This compound also had a CC50 in data set [2] of 33.4 µM.

As for `COc1ccc(NC(=O)[C@]23CCC(C)(C)C[C@H]2C2=CC[C@@H]4[C@@]5(C)CC[C@H](O[C@@H]6O[C@H](CO)[C@@H](O[C@@H]7O[C@@H](C)[C@H](O)[C@@H](O)[C@H]7O)[C@H](O)[C@H]6O[C@@H]6O[C@@H](C)[C@H](O)[C@@H](O)[C@H]6O)C(C)(C)[C@@H]5CC[C@@]4(C)[C@]2(C)CC3)cc1`, the selectivity ratio in data set [1] was > 10. Also, the CC50 in [2] was > 100 µM.

Turning to `C[C@@H]1O[C@@H](O[C@H]2[C@H](O[C@H]3CC[C@]4(C)[C@H]5CC=C6[C@@H]7CC(C)(C)CC[C@]7(C(=O)N(C)Cc7ccccc7)CC[C@@]6(C)[C@]5(C)CC[C@H]4C3(C)C)O[C@H](CO)[C@@H](O[C@@H]3O[C@@H](C)[C@H](O)[C@@H](O)[C@H]3O)[C@@H]2O)[C@H](O)[C@H](O)[C@H]1O`, the selectivity ratio in [1] was found to be 4.84. This compound also displayed a CC50 in data set [2] of 37.6 µM.

In the case of `C[C@@H]1O[C@@H](O[C@H]2[C@H](O[C@H]3CC[C@]4(C)[C@H]5CC=C6[C@@H]7CC(C)(C)CC[C@]7(C(=O)NCCCc7ccccc7)CC[C@@]6(C)[C@]5(C)CC[C@H]4C3(C)C)O[C@H](CO)[C@@H](O[C@@H]3O[C@@H](C)[C@H](O)[C@@H](O)[C@H]3O)[C@@H]2O)[C@H](O)[C@H](O)[C@H]1O`, in data set [1], the selectivity ratio was > 7.66. In addition, the CC50 in [2] is > 100 µM.

Consider `C[C@@H]1O[C@@H](O[C@H]2[C@H](O[C@H]3CC[C@]4(C)[C@H]5CC=C6[C@@H]7CC(C)(C)CC[C@]7(C(=O)NCc7cccs7)CC[C@@]6(C)[C@]5(C)CC[C@H]4C3(C)C)O[C@H](CO)[C@@H](O[C@@H]3O[C@@H](C)[C@H](O)[C@@H](O)[C@H]3O)[C@@H]2O)[C@H](O)[C@H](O)[C@H]1O`, for which the selectivity ratio in [1] was determined as 5.92. In addition, it took 34.9 µM to reach half-maximal cytotoxicity in data set [2] (CC50).
